Shown are actives, neighbours in structure and some others; about 1.2% of the full set was active somewhere.
CR mimetic SO: reduction of superoxide in aged yeast, primary screen, HTS; hit rate 0.18% among 330,000; S. cerevisiae aged cells, superoxide DHE fluorescence; stronger effect = lower value; AID 2690, 2010; superoxide response (% of plate mean), % at 10 µM;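 active = superoxide response under a set limit, about three screen SD below normal, cut at about 65% in these data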;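 also: yeast aged for seven days with compound at 30 °C before DHE staining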
proCasp7 act: procaspase-7 activators, primary screen, counter-screen for procaspase-3 activator project, biochemical, absorbance, HTS, human | Caspase-7 (Homo sapiens), P55210 | recombinant procaspase-7, Ac-DEVD-pNA absorbance 405 nm; D23A/D198A/D206A triple mutant, cannot self-cleave; scale: DMSO 0, 5 µM enzyme 100 | activation, % at 8.5 µM | hit rate 0.093% among 330,000;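 active = percent activation above the screen-wide mean plus 3 SD, cut at about 25% in these data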
Target sequence (P55210 whole entry D23A/D198A/D206A): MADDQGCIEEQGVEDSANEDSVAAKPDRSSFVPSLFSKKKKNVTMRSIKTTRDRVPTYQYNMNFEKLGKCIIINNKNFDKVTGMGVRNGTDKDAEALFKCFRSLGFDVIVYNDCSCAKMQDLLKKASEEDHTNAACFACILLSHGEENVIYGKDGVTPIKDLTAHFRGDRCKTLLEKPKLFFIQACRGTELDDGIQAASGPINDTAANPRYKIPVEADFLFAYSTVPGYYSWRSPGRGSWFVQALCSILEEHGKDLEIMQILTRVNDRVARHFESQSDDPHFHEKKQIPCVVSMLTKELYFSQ
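System: Uncleavable procaspase-7 mutant enzyme; Amount: 2 µM procaspase-7 mutant as dispensed; Schedule: 1 h compound preincubation, 2 h substrate cleavage, 25 °C; Measured by: 405 nm absorbance of p-nitroaniline; Evaluation: percent activation from buffer-corrected 0–120 min absorbance change; Control set: low DMSO alone, high DMSO plus 5 µM PC-7.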
LANA-H2B inh: blockers of LANA interaction with H2A/H2B – biochemical, FP readout, HTS, primary screen; cell-free LANA-H2A/H2B peptide, fluorescence polarization; inhibition, % (concentration not given with the values); hit rate 0.6% among 320,000; AID 2629, 2010; in the data active = inhibition mostly above about 10%, no sharp cut-off; inactive = mostly below about 6.7%
ARFGAP1 inh: inhibitors of rat ARFGAP1 GAP activity, primary screen, biochemical, fluorescence polarization, GDP tracer. ADP-ribosylation factor GTPase-activating protein 1 (Rattus norvegicus), Q62848. Arfgap1-stimulated ARF1 GTP hydrolysis, GDP FP detection. inhibition, % at 16.5 µM. hit rate 0.26% among 360,000. AID 651572, 2012;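 active = inhibition above a per-plate limit, mean inhibition of low control wells plus 3 SD, cut at about 25% in these data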
Target sequence (Q62848 1-136 limits assumed): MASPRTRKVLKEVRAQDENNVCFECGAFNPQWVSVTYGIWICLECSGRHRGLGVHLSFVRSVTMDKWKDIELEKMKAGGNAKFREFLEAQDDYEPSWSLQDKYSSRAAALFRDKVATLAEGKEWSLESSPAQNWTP
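system = rat Arfgap1 catalytic domain, aa 1-136 | technique = FP, GDP Alexa 633 tracer displaced from anti-GDP antibody, 620/688 nm | compound = one concentration, 16.5 µM, DMSO 1.26% | medium = HEPES-based buffer, pH 7.5 | timing = compound-enzyme preincubation 20 min, reaction 120 min, detection 60 min, 25 °C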
ASAP1 inh: inhibitors of human ASAP1 ArfGAP activity, primary screen, biochemical, fluorescence polarization; inhibition, % at 16.5 µM; AID 624377, 2012; ASAP1-stimulated ARF1 GTP hydrolysis, GDP FP detection; hit rate 0.19% among 360,000; in the data active = inhibition above about 25%
procasp3 activ: activators of human procaspase-3 D3A mutant, primary screen, biochemical, absorbance, PC-3 D3A mutant, single concentration; AID 463141, 2010; activation, % at 8.5 µM; hit rate 0.11% among 330,000; recombinant procaspase-3 D3A, Ac-DEVD-pNA absorbance 405 nm;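 active = activation above the mean of all tested compounds plus 3 SD, cut at about 21% in these data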
Target sequence (P42574 whole entry D9A/D28A/D175A): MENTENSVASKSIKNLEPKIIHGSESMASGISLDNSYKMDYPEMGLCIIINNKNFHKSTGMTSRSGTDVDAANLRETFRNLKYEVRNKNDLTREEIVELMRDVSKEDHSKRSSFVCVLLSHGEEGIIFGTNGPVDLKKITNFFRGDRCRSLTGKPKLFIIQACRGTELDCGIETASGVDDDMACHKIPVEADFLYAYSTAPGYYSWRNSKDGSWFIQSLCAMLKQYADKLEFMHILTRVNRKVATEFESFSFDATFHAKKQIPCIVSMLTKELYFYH
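System: Procaspase-3 D3A mutant. Medium: Zinc-free 300 mM NaCl, 50 mM HEPES, 0.01% Triton X-100. Schedule: 1 h preincubation plus 2 h reaction at 25 °C. Measured by: 405 nm absorbance of p-nitroaniline, reads at 0 and 120 min. Read-out: percent activation relative to control range.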
Of the large screens only hits and unclear results are named; the others gave an inactive call; ! = not confirmed by another sample.

Cc1ccccc1NC(=O)Cc1nc(COC(=O)COc2cccc(C)c2C)cs1	none
COc1ccc2cc(C3CC(c4ccco4)=NN3S(=O)(=O)c3ccccc3)c(Cl)nc2c1 (stereo not drawn)	CR mimetic SO 54
COc1ccc(C)cc1NC(=O)C1CC(=O)N(Cc2ccco2)C1 (stereo not drawn)	LANA-H2B inh 13
CCOc1ccc2nc(NC(=O)c3ccco3)sc2c1	none
COc1ccc(C(=O)C2CCN(CC(=O)Nc3ccc(OC)cc3OC)CC2)cc1	LANA-H2B inh 19
COC(=O)c1ccc(C(c2c(C)[nH][nH]c2=O)c2c(C)[nH][nH]c2=O)cc1	none
CC(=O)OCCn1c2nc(=O)[nH]c(=O)c-2nc2cc(C)c(C)cc21	LANA-H2B inh 166 (no result: proCasp7 act, procasp3 activ)
CCN(CC(=O)Nc1c(F)cccc1F)C(=O)CCCc1nc2ccccc2c(=O)[nH]1	LANA-H2B inh 9.7
Cc1cc(C)c2cc(CN(Cc3ccco3)C(=S)NCC3CCCO3)c(=O)[nH]c2c1 (stereo not drawn)	LANA-H2B inh 20
COCCCNC(=O)CN(c1cc(OC)ccc1OC)S(=O)(=O)c1ccccc1	LANA-H2B inh 19
COc1ccc(N2C(=O)c3n[nH]c(C)c3C2c2ccccc2)cc1 (stereo not drawn)	none (no result: CR mimetic SO, proCasp7 act, LANA-H2B inh, procasp3 activ)
C[C@H]1C(C(=O)N(C)C2CCCCC2)=Cc2c(n(-c3ccc(F)cc3)c(=O)n2CCCOc2ccccc2)C=C1c1ccccc1	none (no result: CR mimetic SO, proCasp7 act, LANA-H2B inh, procasp3 activ)
CN(CC1COCCO1)C(=O)c1cc(COc2c(F)cccc2F)on1 (stereo not drawn)	LANA-H2B inh 116
CCc1ccccc1NC(=O)CCS(=O)(=O)c1ccc2c(c1)CCCN2C(C)=O	none
O=S(=O)(NC1=NCCCCC1)c1ccc(Cl)cc1	LANA-H2B inh active
CCCCCc1c(C)nc(N2CCc3ccccc3C2)[nH]c1=O	none (no result: CR mimetic SO, proCasp7 act, LANA-H2B inh, procasp3 activ)
CC1=NN(c2ccccc2)C(=O)/C1=C/c1ccc(Cl)cc1	ARFGAP1 inh 28 (no result: proCasp7 act, procasp3 activ)
CCC(C)NCCOCCOc1ccc(Cl)c2ccccc12 (stereo not drawn)	LANA-H2B inh 12
Cc1cccc(C)c1NC(=O)C1CCCCN1C (stereo not drawn)	LANA-H2B inh 25!
COCCn1c(SCC(=O)c2c(N)n(C3CC3)c(=O)[nH]c2=O)nnc1-c1ccc(Cl)cc1	LANA-H2B inh active
COCCN(CCOC)C(=O)c1ccc(NS(=O)(=O)c2ccc3[nH]c(=O)[nH]c3c2)cc1	LANA-H2B inh 33
COc1ccc(CCN2CC(C(=O)N(C)Cc3ccccc3OC)CCC2=O)cc1 (stereo not drawn)	LANA-H2B inh 12
c1ccc2c(c1)CCCN2Cc1nnc2n1CCCCC2	LANA-H2B inh 59
O=C(O)C1CSC(c2ccc3c(c2)OCO3)N1 (stereo not drawn)	LANA-H2B inh 22
O=C(NCc1ccco1)c1cnn2c1NC(c1ccccc1)CC2C(F)(F)F (stereo not drawn)	none
O=C(c1ccccc1)N1CCC2CCN(S(=O)(=O)c3ccccc3)CC21 (stereo not drawn)	none (no result: CR mimetic SO, proCasp7 act, LANA-H2B inh, procasp3 activ)
CN(c1ccccc1)S(=O)(=O)c1cccc(C(=O)NCc2ccccc2)c1	none
Cc1ccc(-n2ncc3c(NCCCOC(C)C)ncnc32)c(C)c1	none
Cc1c(CCO)c(=O)[nH]n1S(=O)(=O)c1ccc(F)cc1	LANA-H2B inh 14
O=c1[nH]c2c(s1)C=Nc1ccccc1N2	LANA-H2B inh 38
O=C(c1ccncc1)N1CCN(S(=O)(=O)c2cccc(C(F)(F)F)c2)CC1	none
O=C(C[n+]1ccccc1)Nc1cc(C(F)(F)F)ccc1Cl	none (no result: LANA-H2B inh)
CCn1c(SCc2nc3sc(C(=O)O)c(C)c3c(=O)[nH]2)nnc1-c1ccc(Cl)cc1	LANA-H2B inh active
C#CCOc1ccc(C2C3=C(CC(C)(C)CC3=O)N(CC(=O)O)C3=C2C(=O)CC(C)(C)C3)cc1OC	none
CC1OC(OCC2OC(Oc3c(-c4ccc(O)cc4)oc4cc(O)cc(O)c4c3=O)C(O)C(O)C2O)C(O)C(O)C1O (stereo not drawn)	LANA-H2B inh active
CC(=C1N=C(c2ccccc2)OC1=O)c1cccs1	none (no result: CR mimetic SO, proCasp7 act, LANA-H2B inh, procasp3 activ)
CN(C)CCCN1c2ccccc2Sc2ccc3ccccc3c21	none (no result: CR mimetic SO, proCasp7 act, LANA-H2B inh, procasp3 activ)
O=C(O)C1CCCN1C(=O)c1cccc(Cl)c1 (stereo not drawn)	none (no result: CR mimetic SO, proCasp7 act, LANA-H2B inh, procasp3 activ)
Cc1nc(N2CCc3ccccc3C2)[nH]c(=O)c1Cc1ccccc1	LANA-H2B inh 11
COc1ccccc1CNC(=O)CCC(=O)Nc1nnc(C(C)C)s1	LANA-H2B inh 20
COc1ccc(CCNC(=O)c2ccc(OCC(=O)N3CCOCC3)c(OC)c2)cc1	none
COc1cc(NC(=O)c2ccccc2)c(OC)cc1NC(C)=O	none
Cc1ncc([N+](=O)[O-])n1CC(=O)Nc1ccc(Cl)cc1	none
Oc1[nH]c2ccccc2c1N=Nc1ccc(F)cc1	none
Cc1ccc(NC2=NC3(CCCC3)N=C(N)N2)c(C)c1	CR mimetic SO 62
C=CCN=C1S/C(=C\c2ccc(N(C)C)cc2)C(=O)N1CC=C	LANA-H2B inh 16
Cc1ccc([C@H]2C(C(=O)O)=CC[C@@H](c3ccc(Cl)cc3)N2S(=O)(=O)c2ccccc2C)cc1	none (no result: ARFGAP1 inh, ASAP1 inh)
CCN(CC)c1ccc2cc(-c3nc4ccccc4n3C)c(=O)oc2c1	none
